Series [1] in a line: folding enthalpy; higher = less favourable; fluorescence melt of hairpins on a sequencing array, two-state fit. The following applies: sodium 0.088 M. An outline of the steps: (§1)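 Library hairpins on a sequenced MiSeq flow cell carried annealed Cy3 and quencher oligos, and their Cy3 fluorescence was imaged in 50 mM Na-HEPES pH 8.0 with 25 mM NaCl, in 2.5 °C steps up to 60 °C. Signals were normalised to Cy3 before quenching and to control constructs. Melting temperature and folding enthalpy were obtained from bootstrapped two-state fits, combined by inverse-variance weighting across four replicates, and the fitted temperatures were then raised by 9.35 °C to match UV melts.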

Series [2] is described as follows: melting temperature; fluorescence melt of hairpins on a sequencing array, two-state fit, raised by 9.35 °C to match UV melts. The following applies: sodium 0.088 M. An outline of the steps:
as §1

Turning to GGCTTCGGAAACGAAACC ((.((((....)))).)), the folding enthalpy in series [1] was -25.4 kcal/mol. Further, in series [2], the Tm was found to be 44.8 °C.
The corresponding values for GGCTTCGGAAACGGAGTC (.((.((....)).)).) are -24.1 kcal/mol and 39.9 °C.
For GGCTTCTCGAAAGAGGCC (((..(((....)))))), in series [1], the folding enthalpy is -24.4 kcal/mol. The Tm in series [2] came to 47.1 °C.
The corresponding values for GGCTTGAAAAAGCC (((((....))))) are -31.3 kcal/mol and 59.6 °C.
Turning to GGCTTGCCGAAAGGCGCC (((..(((....)))))), the folding enthalpy in series [1] is -14 kcal/mol. In addition, in series [2], the Tm worked out at 55.8 °C.
In the same order, the values of GGCTTTGGAAACAAAACC ((.((((....)))).)) are -27.3 kcal/mol and 36.8 °C.
The corresponding values for GGCTTTTCGAAAGAAGCC (((..(((....)))))) are -33.7 kcal/mol and 45.6 °C.
In the same order, the values of GGGAACGAAAGTTGCCCC ((((((....)))..))) are -10.7 kcal/mol and 68.7 °C.
Turning to GGGAACGAAAGTTTTCCC ((((((....)))..))), in series [1], the folding enthalpy is -19.1 kcal/mol. Also, the Tm in series [2] was 35.5 °C.
In the same order, the values of GGGAACGGAAACGCTCCC ((((.((....)).)))) are -36.6 kcal/mol and 52.1 °C.
In the same order, the values of GGGAACGGAAACGTTTCC ((.((((....)))).)) are -35.2 kcal/mol and 53.7 °C.
As for GGGAATCGAAAGATGCCC (((.(((....))).))), in series [1], the folding enthalpy is -44.3 kcal/mol. In addition, the Tm in series [2] turned out to be 54.6 °C.
In the same order, the values of GGGACAGCGAAAGCTCCC (((..(((....)))))) are -19 kcal/mol and 46.1 °C.
In the same order, the values of GGGACAGGAAACTGCCCC (((.(((....))).))) are -35.2 kcal/mol and 50.8 °C.
Regarding GGGACATCGAAAGATCCC (((..(((....)))))), in series [1], the folding enthalpy is -18.5 kcal/mol. Also, the Tm in series [2] came out at 36.1 °C.
In the same order, the values of GGGACCCCGAAAGGGCCC (((..(((....)))))) are -20.3 kcal/mol and 58.6 °C.
The corresponding values for GGGACCCGAAAGGGCCCC (((.(((....))).))) are -23.6 kcal/mol and 67.8 °C.
In the same order, the values of GGGACCGAAAGGTCGCCC ((((((....)))..))) are -10.3 kcal/mol and 57.5 °C.
Turning to GGGACCGAAAGGTTACCC ((((((....)))..))), the folding enthalpy in series [1] is -17.6 kcal/mol. In addition, the Tm in series [2] was determined as 47 °C.
Turning to GGGACGCGAAAGCGCCC (((.(((....)))))), in series [1], the folding enthalpy is -15.4 kcal/mol. Moreover, in series [2], the Tm came to 64.7 °C.
The corresponding values for GGGACTGCGAAAGCACCC (((..(((....)))))) are -9.02 kcal/mol and 37.3 °C.
In the same order, the values of GGGACTGGAAACAGTTCC ((.((((....)))).)) are -36.1 kcal/mol and 51.4 °C.
The corresponding values for GGGAGAGAAATCTCCC ((((((....)))))) are -35 kcal/mol and 56.4 °C.
Regarding GGGAGAGGAAACTCTCCC (((((((....))))))), in series [1], the folding enthalpy was -42.9 kcal/mol. Also, the Tm in series [2] stood at 64.8 °C.
The corresponding values for GGGAGAGGAAACTTTCCC ((((.((....)).)))) are -27.3 kcal/mol and 42.1 °C.
Regarding GGGAGCCCGAAAGGGCCC (((..(((....)))))), the folding enthalpy in series [1] is -10.7 kcal/mol. For the same sequence, the Tm in series [2] was found to be 58.8 °C.
The corresponding values for GGGAGCGAAAGCTACCCC ((((((....)))..))) are -12 kcal/mol and 59.8 °C.
The corresponding values for GGGAGCGAAAGCTCACCC ((((((....)))..))) are -11.2 kcal/mol and 57.2 °C.
In the case of GGGAGCGAAAGCTCTCCC ((((((....)))..))), the folding enthalpy in series [1] was -11.8 kcal/mol. For the same sequence, the Tm in series [2] was 52.2 °C.
In the same order, the values of GGGAGCGAAAGCTGACCC ((((((....)))..))) are -16.5 kcal/mol and 45.9 °C.
On to GGGAGCGAAAGCTGCCC ((((((....))).))), for which, in series [1], the folding enthalpy was -15.1 kcal/mol. In addition, the Tm in series [2] came out at 60.5 °C.
The corresponding values for GGGAGCGGAAACACCCCC (((.(.(....).).))) are -16 kcal/mol and 28.2 °C.
The corresponding values for GGGAGCTCGAAAGAGCCC (((..(((....)))))) are -11.2 kcal/mol and 57.2 °C.
GGGAGGCGAAAGCCCCC (((.(((....)))))): the folding enthalpy in series [1] was -19.2 kcal/mol. Moreover, the Tm in series [2] is 66.3 °C.
The corresponding values for GGGAGGGCGAAAGCCCCC (((..(((....)))))) are -10.6 kcal/mol and 55.3 °C.
GGGAGGGGAAACCCCCCC (((.(((....))).))): in series [1], the folding enthalpy is -38.7 kcal/mol. Also, in series [2], the Tm is 53.3 °C.
